# Measurements gathered from unrelated publications.
# Protocols differ between the studies behind these lines.
# Medium: plasma
SMILES,host,route,dose,quantity,result
OCc1nc2ccc(NCc3ccc(C(F)(F)F)cc3)cc2[nH]1,male BALB/c mouse,oral,10 mg/kg,CL/F,61.2 mL/min/kg
Cc1cc(-c2ccnc3[nH]cc(F)c23)cc(F)c1[C@@]1(O)[C@H](C)CN(C2CCS(=O)(=O)CC2)C[C@@H]1C,male CD-1 mouse,intravenous,1 mg/kg,clearance,5.86 mL/min/kg
CN(C)C(=O)c1cc2cnc(Nc3ccc(-c4ccc5c(=O)cc(N6CCOCC6)oc5c4)cc3)nc2n1C1CCCC1,BALB/c mouse,oral,20 mg/kg,CL/F,120 mL/min/kg
Cc1ccc(OCC(=O)N[C@@H](Cc2c[nH]c3ccccc23)C(=O)OC(C)C)cc1,male Sprague-Dawley mouse,intravenous,10 mg/kg,clearance,5.5 mL/min/kg
O=C1CCC(N2Cc3cc(CO)c(F)cc3C2=O)C(=O)N1 (stereo not drawn),male CD-1 mouse,intravenous,1 mg/kg,clearance,52.9 mL/min/kg
C=CCn1c(=O)c2cnc(Nc3ccc(N4CCN(C)CC4)cc3)nc2n1-c1ccc2c(n1)[C@@](O)(CC)CC2,mouse,intravenous,3 mg/kg,clearance,54 mL/min/kg
O=C1CCC(N2Cc3cc(C4CCN(Cc5ccccc5)CC4)ccc3C2=O)C(=O)N1 (stereo not drawn),male CD-1 mouse,intravenous,1 mg/kg,clearance,48 mL/min/kg
NCc1cc2c(cc1F)C(=O)N(C1CCC(=O)NC1=O)C2 (stereo not drawn),male CD-1 mouse,intravenous,1 mg/kg,clearance,112 mL/min/kg
Cc1nc2ccc(OCc3ccc(C(F)(F)F)cc3)cc2[nH]1,male BALB/c mouse,oral,10 mg/kg,CL/F,12.7 mL/min/kg
Cc1ncsc1-c1ccc([C@H](C)NC(=O)[C@@H]2C[C@@H](O)CN2C(=O)[C@@H](NC(=O)CCCCCCCCC(=O)N2CCC(n3cc(-c4ccc5c(c4)CCN5C(=O)Cc4cccc(OC(F)(F)F)c4)c4c(N)ncnc43)CC2)C(C)(C)C)cc1,male C57BL/6 mouse,intravenous,1 mg/kg,clearance,13.3 mL/min/kg
CCCC[C@@H](NC(=O)[C@@H](Cc1cn(C(=O)OC)c2ccccc12)NC(=O)[C@H](CC(C)(C)C)NC(=O)N1[C@H](C)CCC[C@@H]1C)C(=O)O,male CD-1 mouse,intravenous,3 mg/kg,clearance,222 mL/min/kg
Cc1ncsc1-c1ccc([C@H](C)NC(=O)[C@@H]2C[C@@H](O)CN2C(=O)[C@@H](NC(=O)CCCCCCCCCCC(=O)NCCCn2cc(-c3ccc4c(c3)CCN4C(=O)Cc3cccc(OC(F)(F)F)c3)c3c(N)ncnc32)C(C)(C)C)cc1,mouse,intravenous,1 mg/kg,clearance,19.8 mL/min/kg
Cc1cc(-c2ccnc3[nH]cc(F)c23)cc(F)c1[C@@]1(O)[C@H](C)CN(C(=O)CN)C[C@@H]1C,male CD-1 mouse,intravenous,1 mg/kg,clearance,0.775 mL/min/kg
Oc1ccc([C@@H]2Oc3ccc(O)cc3[C@@H]3CCC[C@@H]32)cc1,male C57BL/6 mouse,intravenous,1 mg/kg,clearance,1.67 mL/min
Cc1ncsc1-c1ccc([C@H](CC(=O)N2CC3(C2)CN(c2ccc(C#Cc4ccc(C(=O)N5CCC(n6cc(-c7ccc8c(c7)CCN8C(=O)Cc7cccc(OC(F)(F)F)c7)c7c(N)ncnc76)CC5)cc4)cn2)C3)NC(=O)[C@@H]2C[C@@H](O)CN2C(=O)[C@@H](NC(=O)C2(F)CC2)C(C)(C)C)cc1,male C57BL/6 mouse,intravenous,1 mg/kg,clearance,2.8 mL/min/kg
